These results are taken from publication PMC6287576 (International Journal for Parasitology: Drugs and Drug …, 2018).

In experiment [1] the test system is recombinant A. suum N-AChR. The following applies: ref Zheng et al., 2017; cited from earlier work.
The target in experiment [2] is T1, P. equorum N-AChR (ACR-16) (Parascaris equorum, UniProt A0A3S9VMQ8).
T1 sequence (A0A3S9VMQ8 25-504): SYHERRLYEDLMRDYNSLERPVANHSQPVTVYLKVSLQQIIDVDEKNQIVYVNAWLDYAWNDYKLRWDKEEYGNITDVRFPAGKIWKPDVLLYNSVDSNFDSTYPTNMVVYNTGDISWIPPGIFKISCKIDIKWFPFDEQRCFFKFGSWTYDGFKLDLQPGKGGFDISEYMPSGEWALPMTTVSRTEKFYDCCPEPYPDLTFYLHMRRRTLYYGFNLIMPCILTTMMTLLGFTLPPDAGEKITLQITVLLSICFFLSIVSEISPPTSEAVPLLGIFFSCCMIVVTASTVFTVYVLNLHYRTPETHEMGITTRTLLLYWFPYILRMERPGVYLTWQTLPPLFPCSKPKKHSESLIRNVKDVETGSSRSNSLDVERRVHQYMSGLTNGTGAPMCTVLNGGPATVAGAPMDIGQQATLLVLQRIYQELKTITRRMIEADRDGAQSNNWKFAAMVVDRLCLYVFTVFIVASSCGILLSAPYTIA
The experiment in a line: Two-electrode voltage-clamp, Peq-N-AChR in Xenopus oocytes. Type of experiment: cell-based. The conditions noted are these: for Hill slope: Peq N-AChR; for current elicited by perfusion: Peq-N-AChR, 100 μM. On the technique in general: In two-electrode clamp one electrode senses voltage and the other passes current.

Experiment [3] deals with T2, C. elegans N-AChR (ACR-16) (Caenorhabditis elegans, UniProt P48180).
T2 sequence (P48180 20-498): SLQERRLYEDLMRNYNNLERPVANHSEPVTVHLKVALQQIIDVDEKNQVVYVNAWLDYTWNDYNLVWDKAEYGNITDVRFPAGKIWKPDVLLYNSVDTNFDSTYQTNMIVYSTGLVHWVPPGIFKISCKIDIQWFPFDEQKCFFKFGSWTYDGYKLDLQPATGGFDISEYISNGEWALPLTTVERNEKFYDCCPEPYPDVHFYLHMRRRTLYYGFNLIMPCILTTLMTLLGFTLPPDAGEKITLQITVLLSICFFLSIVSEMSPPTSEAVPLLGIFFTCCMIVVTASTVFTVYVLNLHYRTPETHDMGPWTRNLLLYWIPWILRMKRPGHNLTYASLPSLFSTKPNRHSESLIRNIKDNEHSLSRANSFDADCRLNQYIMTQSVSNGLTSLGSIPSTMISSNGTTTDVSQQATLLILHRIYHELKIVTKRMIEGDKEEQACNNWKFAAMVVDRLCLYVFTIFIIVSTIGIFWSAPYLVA
The experiment in a line: Two-electrode voltage-clamp, Cel-N-AChR in Xenopus oocytes. The format is cell-based. The conditions noted are these: for Hill slope: Cel N-AChR.

Experiment [4] concerns H. contortus L3 larvae, anthelmintic-susceptible Weybridge isolate. The experiment in a line: Automated larval migration assay. The following applies: Haemonchus contortus, read-out: IC50 (L3 migration, ALMA).
The test system of experiment [5] is C. elegans lev-8 (ok1519) mutant lacking L-AChR. The experiment in a line: C. elegans paralysis assay, lev-8 mutant. Details: species or system Caenorhabditis elegans. The following applies: agar plate containing 31 mM drug, 15-60 min.
Experiment [6] has as its system C. elegans acr-16 (ok789) mutant lacking N-AChR. The experiment in a line: C. elegans paralysis assay, acr-16 mutant. Set-up: species or system Caenorhabditis elegans. The conditions noted are these: agar plate containing 31 mM drug, 15-60 min.
For another experiment, the system named is H. contortus L-AChR-1. The experiment in a line: Two-electrode voltage-clamp, Hco-L-AChR-1 in Xenopus oocytes. Type of experiment: cell-based, Haemonchus contortus. The conditions noted are these: 100 μM.
Experiment [7] has as its system C. elegans L-AChR. The experiment in a line: Two-electrode voltage-clamp, Cel-L-AChR in Xenopus oocytes. The format is cell-based, Caenorhabditis elegans. The conditions noted are these: 100 μM.
In experiment [8] the test system is C. elegans Bristol N2 (wild type). The experiment in a line: C. elegans paralysis assay, N2. Set-up: species or system Caenorhabditis elegans. The following applies: agar plate containing 31 mM drug, 15-60 min.
The subject of experiment [9] is H. contortus L3 larvae, Lev/Pyr/Ivm multi-resistant Kokstad isolate. The experiment in a line: Automated larval migration assay. Set-up: species or system Haemonchus contortus. The following applies: for IC50: Haemonchus contortus, read-out: IC50 (L3 migration, ALMA); for resistance factor between Kok and Wey: based on respective ALMA IC50 values.
The test system of a further experiment is H. contortus L-AChR-2. The experiment in a line: Two-electrode voltage-clamp, Hco-L-AChR-2 in Xenopus oocytes. The format is cell-based, Haemonchus contortus. The conditions noted are these: 100 μM.
Experiment [10] deals with C. elegans L-AChR. The following applies: recombinant C. elegans L-AChR in Xenopus oocytes; ref Boulin et al., 2008; cited from earlier work.
The test system of experiment [11] is H. contortus Kokstad isolate (eggs). The experiment in a line: Egg hatch assay, Kokstad isolate. Details: species or system Haemonchus contortus. The following applies: triplicate. In short, it runs like this:
(§1)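 Benzimidazole test compound applied to eggs of each sheep-passaged isolate to establish benzimidazole susceptibility or resistance status. Method followed a published egg hatch protocol. ED50 reported in μg/ml, from triplicate tests.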

In experiment [12] the test system is H. contortus Weybridge isolate (eggs). The experiment in a line: Egg hatch assay, Weybridge isolate. Details: species or system Haemonchus contortus. The conditions noted are these: triplicate. In short, it runs like this:
as §1

Converted amounts (≈) assume the structure as drawn. Counter-ions that a name gives are not always drawn.

One may read the Hill slope as the slope factor of the fitted curve. By EC50 is commonly meant the concentration at which the effect is half-maximal. High values mean lower potency in that assay, low ones higher potency in that assay.

For the compound `C#Cc1cncc([C@@H]2CCCCN2)c1` [(S)-5-ethynyl-anabasine], the agonist potency result in experiment [1] was “higher agonist potency than other nicotine alkaloids”.
`CC(=O)OCC[N+](C)(C)C` [Acetylcholine, Acetylcholine chloride]: in experiment [2], the Hill slope amounted to 2.0 ± 0.2 and the “current elicited by perfusion” value is “robust currents in the μA range”. Also, in experiment [3], a half-maximal effect (EC50) was put at 22 ± 1.2 µM and the Hill slope was 2.1 ± 0.4. The “current elicited by perfusion” value in [3] (Cel-N-AChR, 100 μM) was “robust currents in the μA range”.
Consider `c1cncc([C@@H]2CCCCN2)c1` [Anabasine, anabasine], for which the EC50 stood at 1.7 ± 0.1 µM in experiment [2] and 27.5 ± 0.9 µM in experiment [3]. Further, the Hill slope in experiment [2] is 1.8 ± 0.2; in experiment [3], 2.4 ± 0.4. For the same compound, the “current elicited by perfusion” value in experiment [2] is “very similar currents as for Nic”; in experiment [3] (Cel-N-AChR, 100 μM), “very similar currents as for Nic”. Besides, the IC50 in experiment [4] turned out to be 179 ± 7.9 µM; in experiment [9], 141 ± 6.9 µM. For the same compound, the “effect on motility (paralysis)” value is on record as “affected” in [5], “significantly less sensitive” in experiment [6] and “affected” in [8]. The response of oocytes entry in the experiment with H. contortus L-AChR-1 is reported as “failed to induce significant response”; in the experiment with C. elegans L-AChR [7] it was “failed to induce significant response”; with H. contortus L-AChR-2, “very small currents on few oocytes”.
For the compound `c1ccc([C@H]2CN3CCSC3=N2)cc1` [Levamisole, (−)-tetramisole hydrochloride], in experiment [4], the IC50 turned out to be 1.14 ± 0.03 µM. In addition, in the experiment with C. elegans L-AChR [10], the “sensitivity of recombinant receptor” value is reported as “sensitive”. Further, in [9], the IC50 came to 14 ± 0.35 µM; the “resistance factor between Kok and Wey” value is listed as 12.3.
For the compound `CN1CCC[C@H]1c1cccnc1` [Nicotine, (−)-nicotine hydrogen tartrate], the figures for the EC50 in experiment [2] and in [3] were 2.9 ± 0.5 µM and 15.1 ± 1.3 µM, respectively. For the same compound, the Hill slope in [2] stood at 1.7 ± 0.2; in experiment [3] it was 2.2 ± 0.2. Further, the Emax at 100 µM in [2] (read-out: % of ACh response) worked out at 96.6 ± 9.2%. The IC50 in experiment [4] worked out at 611 ± 55.1 µM; in experiment [9] it was 1170 ± 67.7 µM. For the same compound, the “effect on motility (paralysis)” value is “affected” in [5], “significantly less sensitive” in experiment [6] and “affected” in [8]. The response of oocytes result was “failed to induce significant response” with H. contortus L-AChR-1, “failed to induce significant response” in the experiment with C. elegans L-AChR [7] and “responded robustly” in the experiment on H. contortus L-AChR-2. Also, the “sensitivity of recombinant receptor” value in the experiment on C. elegans L-AChR [10] is reported as “insensitive”. The “% of ACh response” value in experiment [3] (Cel-N-AChR, 100 μM) turned out to be 79.5 ± 7.5%.
As for `CN1CCCN=C1/C=C/c1cccs1` [Pyrantel, pyrantel citrate], the IC50 in experiment [4] is 0.77 ± 0.01 µM. Moreover, in experiment [9], the IC50 stood at 18.5 ± 1.32 µM; the “resistance factor between Kok and Wey” value is 23.9.
On to `c1ccc2[nH]c(-c3cscn3)nc2c1` [TBZ, thiabendazole], for which the “ED50 (egg hatch assay)” value in [11] is 0.437 ± 0.205 µg/mL (≈ 2.17 µM); in [12], 0.024 ± 0.001 µg/mL (≈ 0.119 µM).
Take (±)-nornicotine: the figures for the Hill slope in [2] and in [3] were 1.9 ± 0.3 and 2.7 ± 0.4, respectively. Moreover, the “current elicited by perfusion” value was “very similar currents as for Nic” in [2] and “very similar currents as for Nic” in experiment [3] (Cel-N-AChR, 100 μM). Moreover, the “effect on motility (paralysis)” value is reported as “affected” in experiment [5], “significantly less sensitive” in [6] and “affected” in [8]. Moreover, the response of oocytes result in the experiment with H. contortus L-AChR-1 is reported as “failed to induce significant response”; with C. elegans L-AChR [7] it was “failed to induce significant response”; in the experiment with H. contortus L-AChR-2, “very small currents on few oocytes”.
For the compound ivermectin, in [9], the “resistance factor between Kok and Wey” value is on record as 15.1.
